Only some compounds are listed: those with a hit (about 5.8% of all), similar ones and a draw of the others.
WT yeast gro inh: growth inhibition of WT strain, primary screen, mitochondrial fusion inhibitor project, WT and mutant strains, chemical genetic; AID 1362, 2008; mitochondrial fusion phenotypic screen; inhibition, % at 10 µM; 190,000 compounds, 2.1% hits; in the data active = inhibition above about 58%; tested in S. cerevisiae
RBBP9 inhibitor: human RBBP9 inhibitors, primary screen, biochemical, fluorescence polarization, FP-Rh probe, HTS; Serine hydrolase RBBP9 (Homo sapiens), O75884; recombinant RBBP9; inhibition, % at 7.94 µM; 220,000 compounds, 0.2% hits;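 active = inhibition above the campaign mean of all tested compounds plus 3 SD, cut at about 14% in these data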
Target sequence (O75884 whole entry, looked up): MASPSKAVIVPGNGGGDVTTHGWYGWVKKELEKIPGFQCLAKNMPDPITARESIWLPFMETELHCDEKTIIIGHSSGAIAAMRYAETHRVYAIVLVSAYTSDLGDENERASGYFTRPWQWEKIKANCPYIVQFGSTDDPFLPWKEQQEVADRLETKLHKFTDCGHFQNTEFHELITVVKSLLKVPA
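System: RBBP9 protein | Quantity: 2.5 µM RBBP9 dispensing solution, before mixing | Reagent: FP-Rh probe, 375 nM dispensing solution | Timing: Enzyme-compound preincubation 30 min, then probe labeling 45 min, 25 °C | Measured by: Fluorescence polarization | Read-out: % inhibition | Replication: One well per compound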
ROMK mod: ROMK potassium channel modulators, primary screen, cell-based, thallium flux, MLSMR library; ATP-sensitive inward rectifier potassium channel 1 (Homo sapiens), P48048; Tet-inducible ROMK, thallium flux fluorescence; actives lie on both sides; B-score at 10 µM; 130,000 compounds, 2% hits; AID 1918, 2009;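 active = signal ratio slope over the read window, or its plate-corrected B-score, at least 3 SD from the plate mean, either direction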;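 note: B-score of the F/F0 ratio slope over 7 to 12 s after thallium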
Target sequence (P48048 whole entry, looked up): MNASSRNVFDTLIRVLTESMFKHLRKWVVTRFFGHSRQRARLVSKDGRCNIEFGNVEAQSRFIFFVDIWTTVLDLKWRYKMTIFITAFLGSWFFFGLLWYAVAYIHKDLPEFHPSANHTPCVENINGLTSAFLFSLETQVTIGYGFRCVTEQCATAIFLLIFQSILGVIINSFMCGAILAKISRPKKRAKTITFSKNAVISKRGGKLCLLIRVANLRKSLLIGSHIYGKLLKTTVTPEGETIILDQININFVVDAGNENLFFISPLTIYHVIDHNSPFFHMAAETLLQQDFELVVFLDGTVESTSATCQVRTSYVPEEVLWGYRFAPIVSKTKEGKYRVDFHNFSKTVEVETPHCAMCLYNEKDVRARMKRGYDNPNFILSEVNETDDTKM
14-3-3 Bad inh: inhibitors of 14-3-3 zeta/Bad binding, primary screen, biochemical, TR-FRET, bovine 14-3-3 zeta. 14-3-3 protein zeta/delta (Bos taurus), P63103. TR-FRET 14-3-3zeta/Dy647-pBad peptide displacement, 1 h. inhibition, % at 21.7 µM. 220,000 compounds, 0.71% hits. AID 781, 2007;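 active = inhibition above about 70%, limit read from the data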
KCC2 mod: KCC2 cotransporter modulators, thallium flux, primary screen, cell-based, HEK293 KCC2, FluoZin-2 fluorescence, MLSMR; B-score of Tl+ flux slope (higher = more flux/activation; lower = inhibition) at 10 µM; KCC2 cells, thallium flux FluoZin-2 fluorescence; 190,000 compounds, 2.2% hits;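 active = thallium flux slope and its plate-corrected score both differing from the plate sample mean at a set confidence after two filtering rounds, in either direction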;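 note: slope of fluorescence scaled to starting intensity during 10 to 20 s after thallium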
NCF1 inh: p47phox/p22phox peptide binding inhibitors, primary screen, biochemical, uHTS, NADPH oxidase regulatory subunit; Neutrophil cytosol factor 1 (Homo sapiens), P14598; fluorescence polarization, 2 h; inhibition, % at 24.7 µM; 220,000 compounds, 0.53% hits; AID 1274, 2008;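 active = inhibition above about 30%, limit read from the data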
ROMK retest: ROMK channel modulator hit retest, confirmation, cell-based, thallium flux, duplicate, resupplied hits; 3,000 compounds, 54% hits; fluorescence ratio; stronger effect = lower value; normalized thallium flux (F/F0 slope) at 10 µM; shares compounds with ROMK mod; AID 1917, 2009;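 active = Flux at 10 µM at least 3 SD below or above vehicle control mean in one or both replicates; inconclusive = no clear call, values can overlap the other calls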
Of the large screens only hits and unclear results are named; the others gave an inactive call (follow-up assays come after a bar, where shown).

COc1ccc(C(=O)/C=C/c2cn(CC(O)CN3CCN(C)CC3)c3ccccc23)cc1OC (stereo not drawn)	none (no result: WT yeast gro inh, ROMK mod) | ROMK retest 0.059
O=C(C1CCCN(S(=O)(=O)c2ccc(Cl)cc2)C1)N(Cc1cccs1)C1CC1 (stereo not drawn)	ROMK mod -4 | ROMK retest 0.058
Cc1cc(N2CCCCC2)nc(NCc2ccccc2)n1	none (no result: ROMK mod) | ROMK retest 0.0653
N#C/C(=C\c1cccc(Oc2ccccc2)c1)C(=O)N1CCOCC1	ROMK mod -7 | ROMK retest 0.036
OC(CNC1Cc2ccccc2C1)COc1ccc(Cl)cc1 (stereo not drawn)	ROMK mod -5.3 (no result: WT yeast gro inh) | ROMK retest 0.049
CCn1c(/C=C/N(C(C)=O)c2ccccc2)[n+](CCCS(=O)(=O)[O-])c2cc(Cl)c(Cl)cc21	none (no result: KCC2 mod)
CCOC(=O)c1ccc(NC(=O)c2nn(CC)cc2Br)cc1	none (no result: ROMK mod)
COc1ccccc1C/C(N)=N/OC(=O)c1ccc(C)c([N+](=O)[O-])c1	none (no result: ROMK mod, KCC2 mod)
O=C(c1ccncc1)c1ccc(N2CCN(C3CC(=O)N(Cc4ccccc4)C3=O)CC2)cc1 (stereo not drawn)	ROMK mod -4 (no result: KCC2 mod) | ROMK retest inconclusive
Cc1nn(CC(O)COc2ccc3c(c2)CCC3)c(C)c1C (stereo not drawn)	ROMK mod -3.7 (no result: KCC2 mod) | ROMK retest 0.066
CCC(C)(C)C1CCc2c(sc(NC(=O)c3ccccc3C(=O)O)c2C#N)C1 (stereo not drawn)	none (no result: WT yeast gro inh, ROMK mod) | ROMK retest 0.11
N#C/C(=C\c1ccc(O)c(Br)c1)C(=O)NCc1ccccc1	ROMK mod 3.6 | ROMK retest 0.066
N#Cc1c(N)n(CCOC(=O)c2cccc([N+](=O)[O-])c2)c2nc3ccccc3nc12	none (no result: ROMK mod)
O=C(/C=C/c1ccccc1[N+](=O)[O-])c1ccccc1Br	WT yeast gro inh 69.1, ROMK mod -6.07 | ROMK retest 0.0485
O=C1OCC2=C1C(c1ccc(F)cc1)CC(=O)N2c1ccccc1 (stereo not drawn)	ROMK mod 3.1 | ROMK retest inactive
N#CC1=C(N)C(C#N)(C#N)C(c2ccc[nH]2)C2CCCC=C12 (stereo not drawn)	ROMK mod -6.5 | ROMK retest 0.053
CN(C)c1ccc(NC(=O)COC(=O)Cn2nnc3ccccc32)cc1	none (no result: ROMK mod)
Cc1cccc2c1N(CCCOc1ccccc1)C(=O)C2=O	none (no result: ROMK mod)
Cc1cc(N2CC(C)OC(C)C2)n2cc(-c3ccccc3)nc2n1 (stereo not drawn)	none
O=C(Cn1c(CO)nc2ccccc21)Nc1ccccc1Cl	ROMK mod -2.5 | ROMK retest 0.062
COCCCNC(=O)/C(C#N)=C/c1ccc(F)cc1	ROMK mod -3.9 | ROMK retest 0.052
Cc1ccc(NC(=S)N(CCC(C)C)C(C)c2ccncc2)c(Cl)c1 (stereo not drawn)	none (no result: WT yeast gro inh, ROMK mod)
COCCNC(=O)/C(C#N)=C/c1ccc(SC)cc1	ROMK mod -3.9 | ROMK retest 0.049
CC(=O)c1c(C)[nH]c(C(=O)NCc2ccco2)c1C	none
COC(=O)c1ccc(C(=O)Nc2nnc(-c3cccnc3)o2)cc1	none
CCCCNC(=O)c1ccc2c(=O)n(CCCOCC)c(=S)[nH]c2c1	none (no result: ROMK mod)
N#C/C(=C(/O)c1ccc(Cl)c([N+](=O)[O-])c1)c1nc2ccccc2[nH]1	none (no result: WT yeast gro inh, ROMK mod)
CC/C(=N\NC(=O)c1ccc(Br)cc1)c1ccccc1	none
COc1cccc(-c2nnc(NC(C)=O)o2)c1	none (no result: RBBP9 inhibitor, ROMK mod)
Cc1ccccc1NS(=O)(=O)c1ccc(Cl)cc1	none
COc1ccc(C2OC(=O)Cc3cc(OC)c(OC)cc32)cc1 (stereo not drawn)	ROMK mod -2.5 | ROMK retest inactive
CC(C)CCNC(=O)C(CC(C)C)N(Cc1ccc2c(c1)OCO2)C(=O)c1snc(C(N)=O)c1N (stereo not drawn)	none (no result: ROMK mod, KCC2 mod) | ROMK retest inconclusive
COc1ccc(CCN(C)Cc2nc(Cc3ccc(OC)c(OC)c3)no2)cc1OC	none
O=C(O)CC1(CC(=O)Nc2ccc3ccccc3n2)CCCCC1	none (no result: WT yeast gro inh)
CSc1sc(C(=O)N(C)C)c2c1S(=O)(=O)N(C)c1ccccc1-2	none (no result: WT yeast gro inh, ROMK mod)
CCNC(=S)N/N=C/c1cc(C)n(-c2ccc(Cl)cc2)c1C	WT yeast gro inh 73, ROMK mod 3 | ROMK retest inactive
CC(C)COc1ccc(C(=O)OC2CC(C)(C)OCC2CN(C)C)cc1 (stereo not drawn)	ROMK mod -3.7 (no result: KCC2 mod) | ROMK retest 0.055
COC(=O)[C@@]1(Cc2ccc(OC)cc2)[C@H]2c3cc(C(=O)N4CCCC4)n(CCc4c[nH]c5ccc(O)cc45)c3C[C@H]2CN1C(=O)c1ccccc1	none
CCOc1ncccc1C(=O)OCC(=O)N(CC)c1ccccc1	none
CCOc1ccc(/C=C2\SC(=S)N(CCC(=O)O)C2=O)cc1	none (no result: WT yeast gro inh, ROMK mod)
Clc1ccc(COc2cccc(CNCc3ccncc3)c2)cc1	ROMK mod -3.8 | ROMK retest inactive
CCCSc1cc(NCCOC(=O)CCC)c([N+](=O)[O-])c2nonc12	none (no result: ROMK mod)
O=C1/C(=C/c2ccc(O)cc2)SC(=S)N1Cc1cccnc1	none
Cc1cc(C)nc(SCC(=O)N/N=C/c2cc(C)n(-c3ccccc3C)c2C)n1	ROMK mod 6.6 | ROMK retest 0.12
CC(C)OC(=O)Nc1ccc2c(c1)N(C(=O)CCN1CCOCC1)c1ccccc1CC2	none (no result: KCC2 mod)
CCOc1cc(CNc2ccccc2SC)ccc1O	none
Cc1cc2oc(=O)cc(Cn3ccnc3)c2cc1C	ROMK mod -6.3 | ROMK retest inactive
CC1CCC(C(C)C)C(OC(=O)Cn2c(-c3ccccc3)[n+](C)c3ccccc32)C1 (stereo not drawn)	ROMK mod -6.3 | ROMK retest 0.039
COc1cccc(/C=c2\sc3nc(-c4cccs4)nn3c2=O)c1OC	none (no result: WT yeast gro inh, ROMK mod) | ROMK retest inactive
CCOC(=O)c1ccc2[nH]c3c(c2c1)CCCCC3=O	none (no result: ROMK mod) | ROMK retest inactive
CC1(C)Cc2nc(NC3CCCCC3)c(C#N)cc2CO1	ROMK mod -2.5 | ROMK retest inactive
COc1cccc(CN(C)C(=O)c2csc3c2CCCC3)c1OC	none
COc1cc(CNC2CCCCC2OC)cc(OC)c1OC (stereo not drawn)	none (no result: ROMK mod)
COc1ccc(/C=N/NC(=O)c2cccnc2)cc1COc1ccc(NC(C)=O)cc1	ROMK mod 3.9 (no result: WT yeast gro inh) | ROMK retest inconclusive
Cc1cc([N+](=O)[O-])ccc1NC(=O)C[n+]1ccc(N(C)C)cc1	none (no result: ROMK mod)
